Our source for the IC50, inhibition and Activity values is ChEMBL document CHEMBL4680101, “Discovery and Optimization of Allosteric Inhibitors of Mutant Isocitrate Dehydrogenase 1 (R132H IDH1) Displaying Activity in Human Acute Myeloid Leukemia Cells” (J Med Chem, 2016).

SMILES strings stand for the structures. Calls of active or inactive are those of the source. The calls are words filed in the database; no cut-off is given here.

The target in data set [1] is Isocitrate dehydrogenase [NADP] cytoplasmic (Homo sapiens, UniProt O75874, R132C). The experiment in a line: Inhibition of IDH1 R132C mutant (unknown origin) using alpha-ketoglutarate and NADPH incubated for 30 mins by fluorescence based assay. The procedure, abridged: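 IDH1 R132C (100 nM) in 20 mM Tris pH 7.5, 10 mM MgCl2, 150 mM NaCl, 0.03% BSA with 0.5 mM α-ketoglutarate and 50 µM NADPH. Reaction 30 min at 26 °C. NADPH consumption read via diaphorase/resazurin coupling, resorufin fluorescence Ex544/Em590.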

Data set [2] addresses 11-beta-hydroxysteroid dehydrogenase 1 (Homo sapiens, UniProt P28845). Nature of the data set: Inhibition of active recombinant human N-terminal His-tagged 11-betaHSD1 expressed in Escherichia coli using cortisone, NADPH and glucose-6-phosphate incubated for 2 hrs by glucose-6-phosphate dehydrogenase based coupled HTRF immuno-competitive assay. In a few lines:
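Coupled HTRF immuno-competitive assay: 11β-HSD1 (1.5 µg/ml) in 100 mM potassium phosphate pH 7.6 with 160 nM cortisone, 1 mM EDTA, 1 mM glucose-6-phosphate and 12.5 µg/ml G6PD, started with 0.1 mM NADPH. Reaction 30 min at 37 °C, stopped with glycyrrhetinic acid in cortisol-d2, then anti-cortisol cryptate for 2 h at room temperature. TR-FRET read-out.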

Data set [3] deals with T1, Isocitrate dehydrogenase [NADP] cytoplasmic (Homo sapiens, UniProt O75874, R132H). Nature of the data set: Allosteric inhibition of IDH1 R132H mutant (unknown origin) expressed in HEK293T cells assessed as reduction in 2-HG production incubated for 48 hrs by LC-MS/MS analysis. It is filed as cell-based. The procedure, abridged:
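HEK293T cells reverse-transfected with pcDNA3.1 IDH1 R132H (Lipofectamine 2000), 6 h at 37 °C in 1% FBS plating medium, then assay medium. Compound added in DMSO (0.15% final), 48 h at 37 °C. Medium 2-HG quantified by HILIC LC-MS/MS with D3-2-HG internal standard, normalised to Hoechst nuclear count. Mean of two biological replicates.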
Target sequence in this assay (O75874 2-414 R132H limits assumed): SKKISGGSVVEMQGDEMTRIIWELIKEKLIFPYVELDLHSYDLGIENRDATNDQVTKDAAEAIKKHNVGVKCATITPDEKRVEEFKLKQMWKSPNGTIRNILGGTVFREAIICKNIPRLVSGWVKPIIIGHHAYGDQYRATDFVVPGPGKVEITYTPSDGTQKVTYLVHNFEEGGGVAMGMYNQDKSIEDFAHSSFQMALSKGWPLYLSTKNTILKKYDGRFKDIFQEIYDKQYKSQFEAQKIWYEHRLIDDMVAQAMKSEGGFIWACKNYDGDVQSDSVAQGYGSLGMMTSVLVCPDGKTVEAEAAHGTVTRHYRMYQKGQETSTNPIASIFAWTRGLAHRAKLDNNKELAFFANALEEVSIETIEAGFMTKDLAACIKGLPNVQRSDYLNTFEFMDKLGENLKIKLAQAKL

For the next data set, the system named is HeLa. Nature of the data set: Cytotoxicity in human HeLa cells. It is filed as cell-based.
The subject of data set [4] is Isocitrate dehydrogenase [NADP] cytoplasmic (Homo sapiens), O75874 [R132H]. The experiment in a line: (§1) Allosteric inhibition of Myc-tagged IDH1 R132H mutant (unknown origin) expressed in human THP-1 cells assessed as inhibition of 2-HG production incubated for 5 days in presence of doxycycline by LC-MS/MS analysis. It is filed as cell-based. The note with it: filed as negative allosteric modulator, time 5.0 day. In a few lines: (§2)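 THP1 cells carrying doxycycline-inducible Myc-tagged IDH1 R132H (lentiviral, blasticidin-selected) cultured 5 days with doxycycline and compound. 2-HG measured by HILIC LC-MS/MS after solid-phase extraction, D3-2-HG internal standard, against a medium-spiked standard curve. Mean of two biological replicates.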

For data set [5], the target named is T1, Isocitrate dehydrogenase [NADP] cytoplasmic. The description is as §1. It is filed as cell-based. In a few lines:
as §2
Target sequence in this assay (O75874 whole entry R132H): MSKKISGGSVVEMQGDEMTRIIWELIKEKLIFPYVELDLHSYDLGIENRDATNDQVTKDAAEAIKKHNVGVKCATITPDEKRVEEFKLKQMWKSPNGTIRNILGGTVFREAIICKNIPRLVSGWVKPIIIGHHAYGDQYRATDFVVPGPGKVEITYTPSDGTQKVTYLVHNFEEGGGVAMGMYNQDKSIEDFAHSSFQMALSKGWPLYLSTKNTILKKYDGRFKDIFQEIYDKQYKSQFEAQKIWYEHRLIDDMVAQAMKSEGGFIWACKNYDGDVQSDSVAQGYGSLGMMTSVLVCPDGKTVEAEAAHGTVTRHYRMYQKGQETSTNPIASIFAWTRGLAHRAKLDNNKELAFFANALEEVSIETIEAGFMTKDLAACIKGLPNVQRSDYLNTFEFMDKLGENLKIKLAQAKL

The subject of data set [6] is Isocitrate dehydrogenase [NADP] cytoplasmic (Homo sapiens), O75874 [R132H]. Nature of the data set: Allosteric inhibition of Myc-tagged IDH1 R132H mutant (unknown origin) expressed in human THP-1 cells assessed as inhibition of 2-HG production at >=10 uM incubated for 5 days in presence of doxycycline by LC-MS/MS analysis. It is filed as cell-based. The note with it: filed as negative allosteric modulator, dose microM >=10, time 5.0 day. In a few lines: as §2

For another data set, the system named is THP-1. The experiment in a line: Effect on cell proliferation in human THP-1 cells. It is filed as ADME, cell-based.
Data set [7] is described as follows: Effect on cell differentiation in human THP-1 cells. It is filed as ADME, cell-based.
Data set [8] concerns Leukemic blast cell. The experiment in a line: Induction of myeloid differentiation in human primary AML blast cells from patient with IDH1 R132H mutation assessed as up-regulation of CD11b at 1 times to 8 times IC50 incubated for 14 days by flow cytometry. The note with it: time 14.0 day. Format: functional, tissue-based. The procedure, abridged:
(§3)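 Primary AML cells (≥80% blasts), 2 x 10^4 per condition in methylcellulose with cytokines (IL-3, IL-6, IL-11, FLT3L, SCF, TPO, G-CSF, EPO). Compound at 1x, 4x, 8x cellular IC50 or DMSO (1:1000), 14 days at 37 °C. Recovered cells stained for CD11b, CD15 and CD117, ≥30 min at 4 °C, read by flow cytometry.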

The subject of data set [9] is Leukemic blast cell. Nature of the data set: Induction of myeloid differentiation in human primary AML blast cells from patient with IDH1 R132H mutation assessed as up-regulation of CD15 at 1 times to 8 times IC50 incubated for 14 days by flow cytometry. It is filed as functional, tissue-based. As to conditions: time 14.0 day. In a few lines: as §3
The test system of data set [10] is Leukemic blast cell. Nature of the data set: Induction of myeloid differentiation in human primary AML blast cells from patient with IDH1 R132H mutation assessed as down-regulation of CD117 at 1 times to 8 times IC50 incubated for 14 days by flow cytometry. It is filed as functional, tissue-based. As to conditions: time 14.0 day. In a few lines: as §3
In data set [11] the test system is Leukemic blast cell. Nature of the data set: Induction of myeloid differentiation in human primary AML blast cells from patient with IDH1 R132H mutation assessed as induction of mature cellular morphology at 1 times to 8 times IC50 incubated for 14 days by cytospin based analysis. It is filed as functional, tissue-based. The note with it: time 14.0 day. In a few lines: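 Primary IDH1 R132H AML cells in cytokine-supplemented methylcellulose with compound or DMSO vehicle for 14 days. Cells recovered by dilution in PBS and centrifugation, then examined on cytospin preparations for morphology.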

For data set [12], the system named is Leukemic blast cell. The experiment in a line: Induction of myeloid differentiation in human primary AML blast cells from patient with IDH1 R132H mutation assessed as increase in clonogenic activity at 1 times to 8 times IC50 incubated for 14 days by cytospin based analysis. It is filed as functional, tissue-based. As to conditions: time 14.0 day. In a few lines:
(§4)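 Primary AML cells (≥80% blasts) seeded at 2 x 10^4 per condition in cytokine-supplemented methylcellulose with compound or DMSO vehicle (1:1000), 37 °C, 5% CO2. Colonies scored and counted after 14 days, expressed relative to vehicle control. Three independent experiments, mean ± standard error.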

Data set [13] relates to Leukemic blast cell. The experiment in a line: Induction of myeloid differentiation in human primary AML blast cells from patient with wild type IDH1 assessed as increase in clonogenic activity at 1 times to 8 times IC50 incubated for 14 days by cytospin based analysis. It is filed as functional, tissue-based. The note with it: time 14.0 day. In a few lines: as §4
Data set [14] has as its system Leukemic blast cell. The experiment in a line: Induction of myeloid differentiation in human primary AML blast cells from patient with wild type IDH1 assessed as up-regulation of CD11b at 1 times to 8 times IC50 incubated for 14 days by flow cytometry. It is filed as functional, tissue-based. As to conditions: time 14.0 day. The procedure, abridged: as §3
Data set [15] relates to Leukemic blast cell. The experiment in a line: Induction of myeloid differentiation in human primary AML blast cells from patient with wild type IDH1 assessed as up-regulation of CD15 at 1 times to 8 times IC50 incubated for 14 days by flow cytometry. Format: functional, tissue-based. As to conditions: time 14.0 day. In a few lines: as §3
Data set [16] concerns Leukemic blast cell. Nature of the data set: Induction of myeloid differentiation in human primary AML blast cells from patient with wild type IDH1 assessed as down-regulation of CD117 at 1 times to 8 times IC50 incubated for 14 days by flow cytometry. It is filed as functional, tissue-based. The note with it: time 14.0 day. The procedure, abridged:
as §3

For data set [17], the target named is Isocitrate dehydrogenase [NADP] cytoplasmic (Homo sapiens, UniProt O75874). Nature of the data set: Inhibition of wild type IDH1 (unknown origin) using isocitrate and NADP incubated for 30 mins by fluorescence based assay.
The target of data set [18] is T2, Isocitrate dehydrogenase [NADP], mitochondrial (Homo sapiens, UniProt P48735).
T2 sequence (P48735 whole entry): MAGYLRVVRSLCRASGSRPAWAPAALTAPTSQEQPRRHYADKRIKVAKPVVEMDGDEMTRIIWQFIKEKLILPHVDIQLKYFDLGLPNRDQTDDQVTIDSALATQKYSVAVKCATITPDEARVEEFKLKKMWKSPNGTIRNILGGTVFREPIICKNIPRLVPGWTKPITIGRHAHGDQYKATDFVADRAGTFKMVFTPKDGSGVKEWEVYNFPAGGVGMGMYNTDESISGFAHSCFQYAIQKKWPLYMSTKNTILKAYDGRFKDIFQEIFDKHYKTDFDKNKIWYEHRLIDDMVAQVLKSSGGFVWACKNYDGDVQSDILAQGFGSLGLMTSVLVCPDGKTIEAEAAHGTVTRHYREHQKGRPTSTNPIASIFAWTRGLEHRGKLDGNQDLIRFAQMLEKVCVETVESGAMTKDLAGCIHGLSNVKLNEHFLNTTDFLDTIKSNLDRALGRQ
The experiment in a line: Inhibition of wild type IDH2 (unknown origin) using isocitrate and NADP incubated for 60 mins by fluorescence based assay.

The target in data set [19] is Glucose-6-phosphate 1-dehydrogenase (Homo sapiens, UniProt P11413). Nature of the data set: Inhibition of wild type G6PD (unknown origin) using glucose-6-phosphate and NADP incubated for 30 mins by fluorescence based assay.
The target of data set [20] is T1, Isocitrate dehydrogenase [NADP] cytoplasmic. Nature of the data set: Inhibition of IDH1 R132H mutant (unknown origin) using alpha-ketoglutarate and NADPH incubated for 60 mins by fluorescence based assay.
Target sequence in this assay (O75874 2-414 R132H limits assumed): as the sequence (O75874 2-414 R132H limits assumed) above

Sequence of Isocitrate dehydrogenase [NADP] cytoplasmic (Homo sapiens), O75874 [R132H] (O75874 whole entry R132H): as the sequence (O75874 whole entry R132H) above
Sequence of 11-beta-hydroxysteroid dehydrogenase 1 (P28845 whole entry): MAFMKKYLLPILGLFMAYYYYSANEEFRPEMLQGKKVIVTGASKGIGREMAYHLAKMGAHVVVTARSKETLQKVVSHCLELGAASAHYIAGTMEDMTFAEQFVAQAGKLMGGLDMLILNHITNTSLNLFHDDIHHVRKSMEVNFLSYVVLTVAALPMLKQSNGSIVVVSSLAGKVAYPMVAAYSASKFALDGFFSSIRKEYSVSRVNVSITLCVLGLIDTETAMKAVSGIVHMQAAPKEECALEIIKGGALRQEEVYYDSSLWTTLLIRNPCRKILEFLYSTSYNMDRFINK
Sequence of Glucose-6-phosphate 1-dehydrogenase (P11413 whole entry): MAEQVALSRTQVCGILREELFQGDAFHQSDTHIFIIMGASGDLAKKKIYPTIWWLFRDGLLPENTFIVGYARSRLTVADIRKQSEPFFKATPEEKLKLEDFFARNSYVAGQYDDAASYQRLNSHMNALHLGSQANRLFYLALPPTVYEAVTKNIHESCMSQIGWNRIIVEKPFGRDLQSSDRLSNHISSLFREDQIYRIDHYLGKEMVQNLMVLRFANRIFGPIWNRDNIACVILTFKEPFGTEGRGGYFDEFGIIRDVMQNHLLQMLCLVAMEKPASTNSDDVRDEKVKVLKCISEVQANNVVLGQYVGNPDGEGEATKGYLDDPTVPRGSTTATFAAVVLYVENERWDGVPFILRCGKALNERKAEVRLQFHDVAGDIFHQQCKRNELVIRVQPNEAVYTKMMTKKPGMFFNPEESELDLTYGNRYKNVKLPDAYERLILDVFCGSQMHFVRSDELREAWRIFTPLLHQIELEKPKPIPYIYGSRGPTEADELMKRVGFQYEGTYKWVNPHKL
Sequence of Isocitrate dehydrogenase [NADP] cytoplasmic (Homo sapiens, UniProt O75874, R132C) (O75874 2-414 R132C limits assumed): as the sequence (O75874 2-414 R132H limits assumed) above, with H131C counted along it
Sequence of Isocitrate dehydrogenase [NADP] cytoplasmic (Homo sapiens, UniProt O75874) (O75874 whole entry): as the sequence (O75874 whole entry R132H) above, with H132R counted along it

Regarding `CC(C)CCOc1nc(N2C[C@@H]3[C@H](C2)[C@H]3C(=O)O)ccc1C(=O)NC1C2CC3CC1CC(O)(C3)C2` (some centres not stated), the IC50 in data set [1] is 470 nM; in data set [2], 9 nM; in [3], 2300 nM; in the data set with HeLa, greater than 30 µM; in data set [5], 1900 nM; in data set [17], greater than 50 µM. The IC50 in [18] is greater than 50 µM; in data set [19], greater than 50 µM; in data set [20], 270 nM. Besides, the inhibition entry in [4] is “Dose-dependent effect”; in data set [6], 100%. Also, the Activity entry (with THP-1; in data set [7]) was “Non-Toxic” throughout. In addition, the outcome with Leukemic blast cell [8], in the data set on Leukemic blast cell [9], with Leukemic blast cell [10], in the data set on Leukemic blast cell [11] and with Leukemic blast cell [12] was Active. Further, the result in the data set with Leukemic blast cell [13], in the data set with Leukemic blast cell [14], in the data set with Leukemic blast cell [15] and in the data set with Leukemic blast cell [16] was inactive.
